Experimental findings from ChEMBL document CHEMBL1765004 (2011) are described below.

Activity calls are given as the source filed them. The rule behind the calls is not given here.

Assay [1] concerns HCT-116. In words: Antimicrofilament activity in human HCT116 cells assessed as total loss of microfilament network at 1 uM by rhodamine-phalloidin staining. Type of assay: functional, cell-based.
The next assay concerns DU-145. In words: Anticancer activity against human DU145 cells. The format is functional. The method in brief:
(§1)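 NCI-DTP 60 cell line screen; GI50 values supplied by NCI-DTP. HCT-116 GI50 for some entries determined instead by a separate group (Henry Ford Hospital). Compounds failing initial single-dose testing at 10 μM (<25% growth inhibition) were not taken to five-dose testing.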

The subject of a further assay is A498. In words: Anticancer activity against human A498 cells. The format is functional. The procedure, abridged: as §1
For a further assay, the system named is PC-3. In words: Growth inhibition against human PC3 cells assessed as disruption of actin cytoskeleton. The format is functional.
In another assay the test system is LOX IMVI. In words: Anticancer activity against human LOXIMVI cells. The format is functional. The procedure, abridged: as §1
Assay [2] deals with HCT-116. In words: Antimicrofilament activity in human HCT116 cells assessed as total loss of microfilament network at 5 uM by rhodamine-phalloidin staining. The format is functional, cell-based.
The subject of assay [3] is HCT-116. In words: Cytotoxicity against human HCT116 cells assessed as time required to kill 90% of tumor cells at 0.004 uM by clonogenic assay. Type of assay: functional. The method in brief: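 Clonogenic assay: HCT-116 seeded at 200–20 000 cells per 60 mm dish in RPMI + 10% FBS. Drug was given at 1 mg/mL and 10-fold dilutions for 2 h or 24 h, then replaced with drug-free medium, or given continuously. After 7 days colonies were stained with methylene blue and those of ≥50 cells counted, normalized to untreated control. Repeats spanned 100–0.1% survival; endpoint was 90% kill.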

Assay [4] concerns HCT-116. In words: Antimicrofilament activity in human HCT116 cells assessed as complete loss of microfilament network at 0.5 uM to 5 uM by rhodamine-phalloidin staining.
The subject of assay [5] is HCT-116. In words: Antimicrofilament activity in human HCT116 cells assessed as total loss of microfilament network at 0.5 uM by rhodamine-phalloidin staining. The format is functional, cell-based.
The next assay relates to IGROV-1. In words: Anticancer activity against human IGROV1 cells. The format is functional. The procedure, abridged:
as §1

The test system of another assay is MDA-MB-231. In words: Anticancer activity against human MDA-MB-231 cells. Type of assay: functional. The method in brief: as §1
The test system of the next assay is U-251. In words: Anticancer activity against human U251 cells. The format is functional. The procedure, abridged:
as §1

The test system of assay [6] is HCT-116. In words: Antimicrofilament activity in human HCT116 cells assessed as loss of microfilament at 0.1 uM by rhodamine-phalloidin staining. Type of assay: functional, cell-based.
The next assay relates to NCI-H522. In words: Anticancer activity against human NCI-H522 cells. The format is functional. The method in brief: as §1
The nature of assay [7]: Growth inhibition against human TSU-Pr1 cells assessed as disruption of actin cytoskeleton. The format is functional.
A further assay relates to LNCaP. In words: Growth inhibition against human LNCAP cells assessed as disruption of actin cytoskeleton. The format is functional.
Assay [8] has as its system HCT-116. In words: Antimicrofilament activity in human HCT116 cells assessed as loss of microfilament at 0.05 uM by rhodamine-phalloidin staining. The format is functional, cell-based.
For assay [9], the system named is HCT-116. In words: Antimicrofilament activity in human HCT116 cells assessed as loss of microfilament at 0.01 uM by rhodamine-phalloidin staining. The format is functional, cell-based.
Assay [10] has as its system HCT-116. In words: Anticancer activity against human HCT116 cells. Type of assay: functional. The method in brief: as §1

As for `C/C1=C\[C@H](C)C[C@H](C)OC(=O)C[C@H](c2ccc(O)cc2)NC(=O)[C@@H](Cc2c(Br)[nH]c3ccccc23)N(C)C(=O)[C@H](C)NC(=O)[C@@H](C)C1` [JASPAMIDE], the outcome in the assay on HCT-116 [1], with HCT-116 [2], in the assay on HCT-116 [4] and in the assay on HCT-116 [5] was Active. The GI50 came to 30 nM in the assay with DU-145; 30 nM in the assay on A498; 65000 nM in the assay on PC-3; 10 nM in the assay with LOX IMVI; 20 nM in the assay with IGROV-1; 10 nM with MDA-MB-231. Also, the GI50 was found to be 70 nM with U-251; 30 nM with NCI-H522; 170000 nM in assay [7]; 41000 nM with LNCaP; 40 nM in the assay on HCT-116 [10]. Also, in the assay with HCT-116 [3], the Time was 7 days. Also, the outcome with HCT-116 [6], in the assay on HCT-116 [8] and in the assay on HCT-116 [9] was inactive.

A word on the GI50: it is the concentration at which growth is held to half of that of the control.
